From ChEMBL document CHEMBL3525985, “Regiospecificity and stereospecificity of human UDP-glucuronosyltransferases in the glucuronidation of estriol, 16-epiestriol, 17-epiestriol, and 13-epiestradiol” (Drug Metab Dispos, 2013)
One block for each molecule: values may come before it.

Key:
Type in all cases: ADME
[1] = molecular target: T1, UDP-glucuronosyltransferase 2A1 (Homo sapiens, UniProt P0DTE4); assay: Drug metabolism assessed as recombinant human C-terminal His-tagged UGT2A1-mediated 17-epiestriol-16-glucuronide formation at 200 uM after 15 to 60 mins by HPLC analysis in presence of UDPGA; conditions: recombinant enzyme
T1 sequence (P0DTE4 whole entry): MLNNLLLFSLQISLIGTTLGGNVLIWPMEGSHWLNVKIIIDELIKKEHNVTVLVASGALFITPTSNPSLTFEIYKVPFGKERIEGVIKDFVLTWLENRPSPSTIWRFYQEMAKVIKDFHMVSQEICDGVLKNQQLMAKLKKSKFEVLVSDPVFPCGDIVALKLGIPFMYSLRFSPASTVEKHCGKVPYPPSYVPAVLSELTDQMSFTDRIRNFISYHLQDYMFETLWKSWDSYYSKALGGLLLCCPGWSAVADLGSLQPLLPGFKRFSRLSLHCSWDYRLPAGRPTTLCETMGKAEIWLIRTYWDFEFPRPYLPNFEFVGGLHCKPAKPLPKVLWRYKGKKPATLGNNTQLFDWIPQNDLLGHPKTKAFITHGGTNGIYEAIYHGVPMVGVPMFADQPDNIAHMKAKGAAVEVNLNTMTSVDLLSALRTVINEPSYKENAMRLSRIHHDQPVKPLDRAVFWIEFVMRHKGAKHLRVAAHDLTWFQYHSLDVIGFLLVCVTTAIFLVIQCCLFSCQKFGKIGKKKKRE
Summary of the method: (§1)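 Screening at a single substrate concentration of 200 μM, in triplicate. The reaction used 5 or 50 µg of UGT-enriched insect cell membranes in 50 mM phosphate pH 7.4 with 10 mM MgCl₂ and 5 mM UDPGA, 10% final DMSO. Incubation was 15–60 min at 37°C. Perchloric acid stopped the reaction and supernatants were analysed by HPLC. Controls lacked UDPGA. Rates were normalized to relative UGT expression level.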

[2] = molecular target: T2, UDP-glucuronosyltransferase 2B17 (Homo sapiens, UniProt O75795); assay: Drug metabolism assessed as recombinant human C-terminal His-tagged UGT2B17-mediated 13-epiestradiol-17-glucuronide formation at 200 uM after 15 to 60 mins by HPLC analysis in presence of UDPGA; conditions: recombinant enzyme; summary of the method: as §1
T2 sequence (O75795 whole entry): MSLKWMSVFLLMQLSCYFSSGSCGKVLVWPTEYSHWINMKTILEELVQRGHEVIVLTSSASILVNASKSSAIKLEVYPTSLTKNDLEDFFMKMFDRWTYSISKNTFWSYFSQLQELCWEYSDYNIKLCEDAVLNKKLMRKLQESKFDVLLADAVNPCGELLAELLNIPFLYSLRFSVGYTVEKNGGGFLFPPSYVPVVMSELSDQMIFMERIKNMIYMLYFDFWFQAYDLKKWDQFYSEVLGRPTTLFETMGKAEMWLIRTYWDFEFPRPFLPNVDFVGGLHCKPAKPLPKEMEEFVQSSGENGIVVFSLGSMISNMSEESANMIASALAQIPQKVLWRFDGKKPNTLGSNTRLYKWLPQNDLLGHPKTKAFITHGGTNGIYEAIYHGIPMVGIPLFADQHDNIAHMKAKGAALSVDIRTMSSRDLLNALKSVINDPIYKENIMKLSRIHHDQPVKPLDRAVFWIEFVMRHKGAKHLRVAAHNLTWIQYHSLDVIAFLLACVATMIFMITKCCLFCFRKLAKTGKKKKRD

[3] = molecular target: T1, UDP-glucuronosyltransferase 2A1; assay: Drug metabolism assessed as recombinant human C-terminal His-tagged UGT2A1-mediated 16-epiestriol-16-glucuronide formation after 15 to 60 mins by Michaelis-Menten equation analysis in presence of UDPGA; conditions: recombinant enzyme
[4] = molecular target: T3, UDP-glucuronosyltransferase 1A1 (Homo sapiens, UniProt P22309); assay: Drug metabolism assessed as recombinant human C-terminal His-tagged UGT1A1-mediated estradiol-3-glucuronide formation at 200 uM after 15 to 60 mins by HPLC analysis in presence of UDPGA; conditions: recombinant enzyme; summary of the method: as §1
T3 sequence (P22309 whole entry): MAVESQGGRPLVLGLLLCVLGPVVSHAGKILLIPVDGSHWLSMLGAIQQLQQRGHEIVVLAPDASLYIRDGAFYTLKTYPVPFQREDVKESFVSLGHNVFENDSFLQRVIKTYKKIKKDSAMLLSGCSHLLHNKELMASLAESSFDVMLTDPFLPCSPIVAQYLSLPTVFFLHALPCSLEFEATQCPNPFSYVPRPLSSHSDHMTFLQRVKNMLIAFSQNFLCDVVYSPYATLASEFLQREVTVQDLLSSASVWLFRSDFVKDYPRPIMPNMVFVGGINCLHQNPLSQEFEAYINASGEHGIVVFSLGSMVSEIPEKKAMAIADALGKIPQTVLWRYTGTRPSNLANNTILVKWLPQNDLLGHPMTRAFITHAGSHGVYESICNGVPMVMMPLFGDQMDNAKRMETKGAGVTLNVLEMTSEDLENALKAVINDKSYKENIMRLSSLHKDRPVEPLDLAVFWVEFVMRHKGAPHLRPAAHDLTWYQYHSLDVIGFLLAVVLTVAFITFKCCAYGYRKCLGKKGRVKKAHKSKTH

[5] = Drug metabolism in human intestine microsomes assessed as estriol-16-glucuronide formation after 15 to 60 mins by Michaelis-Menten equation analysis in presence of UDPGA
Summary of the method: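 Pooled human intestine microsomes (6 donors), 0.5 or 10 µg, with alamethicin at 5% of total protein. Incubated with 50 mM phosphate pH 7.4, 10 mM MgCl₂, 5 mM UDPGA and 10% DMSO for 15–60 min at 37°C. Each glucuronide regioisomer quantified by HPLC, in triplicate, with substrate consumption at or below 10%.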

SMILES: C[C@]12CC[C@@H]3c4ccc(O)cc4CC[C@H]3[C@@H]1C[C@@H](O)[C@H]2O
- Drug metabolism [1]: metabolite_detected

SMILES: C[C@@]12CC[C@@H]3c4ccc(O)cc4CC[C@H]3[C@@H]1CC[C@@H]2O
- Drug metabolism [2]: metabolite_detected

SMILES: C[C@]12CC[C@@H]3c4ccc(O)cc4CC[C@H]3[C@@H]1CC[C@@H]2O [ESTRADIOL]
- Drug metabolism [4]: metabolite_detected

Results, then the molecule that gave them:

- Drug metabolism [3]: 260 pmol/min/mg
SMILES: C[C@]12CC[C@@H]3c4ccc(O)cc4CC[C@H]3[C@@H]1C[C@H](O)[C@@H]2O [EPIESTRIOL]

- Km [5]: 5.1 µM
- Vmax [5]: 953 pmol/min/mg
SMILES: C[C@]12CC[C@@H]3c4ccc(O)cc4CC[C@H]3[C@@H]1C[C@@H](O)[C@@H]2O [ESTRIOL]
